{
  "source": "ChEMBL document CHEMBL1128600",
  "about": "“The cholesterol derivative of a triantennary galactoside with high affinity for hepatic asialoglycoprotein receptor: a potent cholesterol lowering agent” (J Med Chem, 1995)",
  "key": {"Homo sapiens [1]": {"species_on_record": "Homo sapiens", "assay": "Particle size of LDL after incubation with the compound (0.0055%)", "assay_type": "functional", "how_it_was_run": "(§1)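 Lipoproteins (LDL 1.019–1.063, HDL 1.063–1.21 ×10³ kg/m³) isolated from human serum by KBr/NaCl density-gradient ultracentrifugation. LDL (0.5 mg/mL) or HDL (2.0 mg/mL) incubated 10 min at room temperature in PBS pH 7.40 with 0–0.33% (w/v) agent. Size measured by photon correlation spectroscopy (120°, 632 nm, 72 s accumulation) and reported as mass-weighted mean ± standard error.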"}, "Homo sapiens [2]": {"species_on_record": "Homo sapiens", "assay": "Particle size of HDL after incubation with the compound (0.01%)", "assay_type": "functional", "how_it_was_run": "as §1"}},
  "data": [
    {"smiles": "C[C@@H]1CC[C@@]2(OC1)O[C@H]1[C@@H](O)[C@H]3[C@@H]4CC[C@H]5C[C@@H](O[C@@H]6O[C@H](CO)[C@H](O[C@@H]7O[C@H](CO)C(O)[C@H](O[C@@H]8OC[C@@H](O)[C@H](O)[C@H]8O)[C@H]7O[C@@H]7O[C@H](CO)[C@H](O)[C@H](O[C@@H]8O[C@H](CO)[C@@H](O)[C@H](O)[C@H]8O)[C@H]7O)[C@H](O)[C@H]6O)[C@H](O)C[C@]5(C)[C@H]4CC[C@]3(C)[C@H]1[C@@H]2C", "note": "(some centres not stated)", "values": [
      {"measurement": "Activity", "setting": "Homo sapiens [1]", "result": "Increase"},
      {"measurement": "Activity", "setting": "Homo sapiens [2]", "result": "Increase"}
    ]}
  ]
}
